From ChEMBL document CHEMBL1123740, “Potential anti-AIDS drugs. 2',3'-Dideoxycytidine analogues” (1987)

system: not listed separately; test: Compound was evaluated for the protective effect against HTLV-III/LAV (HIV) pathogenesis at a concentration of 200(uM); assay type: functional
How it was run: (§1)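 ATH8 cells (2×10^5) were polybrene-treated, then exposed to HTLV-IIIB (2000 virus particles/cell) for 45 min. They were resuspended in 2 mL IL-2-containing medium with or without compound and incubated at 37 °C in 5% CO2. Viable cells were counted by trypan blue exclusion on days 5–7. % protection compared infected treated, infected untreated, and uninfected cells.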

Compound	Protective effect
Nc1nc(=O)n(C2CCC(CO)O2)cc1Br (stereo not given)	0%
Cc1cn([C@H]2C=C[C@@H](CO)O2)c(=O)[nH]c1=O [STAVUDINE]	77%

system: not listed separately; test: Compound was evaluated for the protective effect against HTLV-III/LAV (HIV) pathogenesis at a concentration of 30(uM); assay type: functional; how it was run: as §1

Compound	Protective effect
Nc1nc(=O)n(C2CCC(CO)O2)cc1Br (stereo not given)	5%

system: not listed separately; test: Compound was evaluated for the protective effect against HTLV-III/LAV (HIV) pathogenesis at a concentration of 10(uM); assay type: functional; how it was run: as §1

Compound	Protective effect
Cc1cn(C2CCC(CO)O2)c(=O)nc1N (stereo not given)	7%
Nc1ncn(C2CCC(CO)O2)c(=O)n1 (stereo not given)	58%
Nc1nc(=O)n(C2CCC(CO)O2)cc1Br (stereo not given)	8%
N.N.Nc1ccn(C2CCC(COP(=O)(O)O)O2)c(=O)n1 (stereo not given)	74%
Cc1cn([C@H]2C=C[C@@H](CO)O2)c(=O)[nH]c1=O [STAVUDINE]	3%

system: not listed separately; test: Compound was evaluated for the protective effect against HTLV-III/LAV (HIV) pathogenesis at a concentration of 1(uM); assay type: functional; how it was run: as §1

Compound	Protective effect
Nc1ncn(C2CCC(CO)O2)c(=O)n1 (stereo not given)	16%
Nc1nc(=O)n(C2CCC(CO)O2)cc1Br (stereo not given)	6%

system: not listed separately; test: Compound was evaluated for the protective effect against HTLV-III/LAV (HIV) pathogenesis at a concentration of 100(uM); assay type: functional; how it was run: as §1

Compound	Protective effect
Cc1cn(C2CCC(CO)O2)c(=O)nc1N (stereo not given)	3%
Cc1cn([C@H]2C=C[C@@H](CO)O2)c(=O)[nH]c1=O [STAVUDINE]	19%

system: not listed separately; test: Compound was evaluated for the protective effect against HTLV-III/LAV (HIV) pathogenesis at a concentration of 1000(uM); assay type: functional; how it was run: as §1

Compound	Protective effect
Cc1cn([C@H]2C=C[C@@H](CO)O2)c(=O)[nH]c1=O [STAVUDINE]	46%

system: ATH-8 cell line; test: (§2) Compound was evaluated for cytotoxicity by HIV cytopathic effect assay performed with ATH8 cells at a concentration of 10(uM); assay type: functional, Homo sapiens
How it was run: (§3)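 Uninfected control ATH8 cells (2×10^5) were polybrene-treated and cultured in 2 mL IL-2-containing medium with or without compound at 37 °C in 5% CO2. Viable cells were counted by trypan blue exclusion on a hemocytometer at days 5–7. % cytotoxicity = 100 × [1 − (viable cells with nucleoside ÷ viable cells cultured alone)].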

Compound	Cytotoxicity
Cc1cn(C2CCC(CO)O2)c(=O)nc1N (stereo not given)	27%
Nc1ncn(C2CCC(CO)O2)c(=O)n1 (stereo not given)	19%
Nc1nc(=O)n(C2CCC(CO)O2)cc1Br (stereo not given)	14%
N.N.Nc1ccn(C2CCC(COP(=O)(O)O)O2)c(=O)n1 (stereo not given)	0%

system: not listed separately; test: Compound was evaluated for the protective effect against HTLV-III/LAV (HIV) pathogenesis at a concentration of 500(uM); assay type: functional; how it was run: as §1

Compound	Protective effect
Cc1cn([C@H]2C=C[C@@H](CO)O2)c(=O)[nH]c1=O [STAVUDINE]	68%

system: ATH-8 cell line; test: Compound was evaluated for cytotoxicity by HIV cytopathic effect assay performed with ATH8 cells at a concentration of 100(uM); assay type: functional, Homo sapiens; how it was run: as §3

Compound	Cytotoxicity
Cc1cn(C2CCC(CO)O2)c(=O)nc1N (stereo not given)	44%
Cc1cn([C@H]2C=C[C@@H](CO)O2)c(=O)[nH]c1=O [STAVUDINE]	13%

system: ATH-8 cell line; test: Compound was evaluated for cytotoxicity by HIV cytopathic effect assay performed with ATH8 cells at a concentration of 1(uM); assay type: functional, Homo sapiens; how it was run: as §3

Compound	Cytotoxicity
Nc1ncn(C2CCC(CO)O2)c(=O)n1 (stereo not given)	13%
Nc1nc(=O)n(C2CCC(CO)O2)cc1Br (stereo not given)	14%

system: ATH-8 cell line; test: Compound was evaluated for cytotoxicity by HIV cytopathic effect assay performed with ATH8 cells at a concentration of 30(uM); assay type: functional, Homo sapiens; how it was run: as §3

Compound	Cytotoxicity
Nc1nc(=O)n(C2CCC(CO)O2)cc1Br (stereo not given)	2%

system: ATH-8 cell line; test: Compound was evaluated for cytotoxicity by HIV cytopathic effect assay performed with ATH8 cells at a concentration of 2000(uM); assay type: functional, Homo sapiens; how it was run: as §3

Compound	Cytotoxicity
Cc1cn([C@H]2C=C[C@@H](CO)O2)c(=O)[nH]c1=O [STAVUDINE]	53%

system: not listed separately; test: Compound was evaluated for the protective effect against HTLV-III/LAV (HIV) pathogenesis at a concentration of 50(uM); assay type: functional; how it was run: as §1

Compound	Protective effect
Nc1ncn(C2CCC(CO)O2)c(=O)n1 (stereo not given)	38%
Cc1cn([C@H]2C=C[C@@H](CO)O2)c(=O)[nH]c1=O [STAVUDINE]	9%

system: ATH-8 cell line; test: Compound was evaluated for cytotoxicity by HIV cytopathic effect assay performed with ATH8 cells at a concentration of 50(uM); assay type: functional, Homo sapiens; how it was run: as §3

Compound	Cytotoxicity
Nc1ncn(C2CCC(CO)O2)c(=O)n1 (stereo not given)	62%
Cc1cn([C@H]2C=C[C@@H](CO)O2)c(=O)[nH]c1=O [STAVUDINE]	8%

system: ATH-8 cell line; test: Compound was evaluated for cytotoxicity by HIV cytopathic effect assay performed with ATH8 cells at a concentration of 500(uM); assay type: functional, Homo sapiens; how it was run: as §3

Compound	Cytotoxicity
Cc1cn([C@H]2C=C[C@@H](CO)O2)c(=O)[nH]c1=O [STAVUDINE]	30%

system: ATH-8 cell line; test: Compound was evaluated for cytotoxicity by HIV cytopathic effect assay performed with ATH8 cells at a concentration of 2(uM); assay type: functional, Homo sapiens; how it was run: as §3

Compound	Cytotoxicity
Cc1cn(C2CCC(CO)O2)c(=O)nc1N (stereo not given)	23%
N.N.Nc1ccn(C2CCC(COP(=O)(O)O)O2)c(=O)n1 (stereo not given)	7%

system: not listed separately; test: Compound was evaluated for the protective effect against HTLV-III/LAV (HIV) pathogenesis at a concentration of 0.5(uM); assay type: functional; how it was run: as §1

Compound	Protective effect
N.N.Nc1ccn(C2CCC(COP(=O)(O)O)O2)c(=O)n1 (stereo not given)	13%

system: not listed separately; test: Compound was evaluated for the protective effect against HTLV-III/LAV (HIV) pathogenesis at a concentration of 2000(uM); assay type: functional; how it was run: as §1

Compound	Protective effect
Cc1cn([C@H]2C=C[C@@H](CO)O2)c(=O)[nH]c1=O [STAVUDINE]	43%

system: ATH-8 cell line; test: Compound was evaluated for cytotoxicity by HIV cytopathic effect assay performed with ATH8 cells at a concentration of 1000(uM); assay type: functional, Homo sapiens; how it was run: as §3

Compound	Cytotoxicity
Cc1cn([C@H]2C=C[C@@H](CO)O2)c(=O)[nH]c1=O [STAVUDINE]	40%

system: ATH-8 cell line; test: as §2; assay type: functional; how it was run: as §3

Compound	Cytotoxicity
Cc1cn([C@H]2C=C[C@@H](CO)O2)c(=O)[nH]c1=O [STAVUDINE]	8%

system: not listed separately; test: Compound was evaluated for the protective effect against HTLV-III/LAV (HIV) pathogenesis at a concentration of 2(uM); assay type: functional; how it was run: as §1

Compound	Protective effect
Cc1cn(C2CCC(CO)O2)c(=O)nc1N (stereo not given)	2%
N.N.Nc1ccn(C2CCC(COP(=O)(O)O)O2)c(=O)n1 (stereo not given)	9%

system: ATH-8 cell line; test: Compound was evaluated for cytotoxicity by HIV cytopathic effect assay performed with ATH8 cells at a concentration of 0.5(uM); assay type: functional, Homo sapiens; how it was run: as §3

Compound	Cytotoxicity
N.N.Nc1ccn(C2CCC(COP(=O)(O)O)O2)c(=O)n1 (stereo not given)	0%

system: ATH-8 cell line; test: Compound was evaluated for cytotoxicity by HIV cytopathic effect assay performed with ATH8 cells at a concentration of 200(uM); assay type: functional, Homo sapiens; how it was run: as §3

Compound	Cytotoxicity
Nc1nc(=O)n(C2CCC(CO)O2)cc1Br (stereo not given)	0%
Cc1cn([C@H]2C=C[C@@H](CO)O2)c(=O)[nH]c1=O [STAVUDINE]	6%
